Screening results as filed in PubChem.
MEX-5 binding = C. elegans MEX-5 TCR-2 RNA binding activity | Q9XUB2 | MEX-5/FITC-TCR2 RNA binding, fluorescence polarization; active compounds read low | actives 0.38% (n = 300,000) | activity score (negative = inhibition of binding), % at 10 µM;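 active = inhibition past about -25% in most replicates, and total fluorescence under double the plate's negative control median, limit read from the data; inconclusive = replicates evenly split on the limit, or fluorescence at least double controls; inactive = too little inhibition in most replicates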;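 also: 0% = DMSO and -100% = 5 µM competing unlabeled TCR2 RNA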
RanGTP-Impb inh = inhibitors of RanGTP-importin-beta interaction, primary screen, biochemical, FRET, CFP-Ran, YFP-importin-beta, homogeneous. actives 1.1% (n = 300,000). inhibition, % (test concentration not listed). cell-free CFP-Ran/YFP-importin-beta FRET ratio;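 active = more than half of the replicate wells show a fall in the fluorescence ratio signal beyond about 16%, limit read from the data, passing the limit was not always enough; inconclusive = exactly half of the replicate wells pass the set limit; inactive = fewer than half of replicates pass the limit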;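 also: 0% = DMSO wells and 100% = Ran loaded with GDP instead of GTP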
PKD1 kinase inh = blocks activity of human protein kinase D1 | Q15139 | PKD1 kinase fluorescence polarization assay | inhibition, % (no concentration beside the values) | actives 0.056% (n = 200,000)
Target sequence (Q15139 whole entry, looked up): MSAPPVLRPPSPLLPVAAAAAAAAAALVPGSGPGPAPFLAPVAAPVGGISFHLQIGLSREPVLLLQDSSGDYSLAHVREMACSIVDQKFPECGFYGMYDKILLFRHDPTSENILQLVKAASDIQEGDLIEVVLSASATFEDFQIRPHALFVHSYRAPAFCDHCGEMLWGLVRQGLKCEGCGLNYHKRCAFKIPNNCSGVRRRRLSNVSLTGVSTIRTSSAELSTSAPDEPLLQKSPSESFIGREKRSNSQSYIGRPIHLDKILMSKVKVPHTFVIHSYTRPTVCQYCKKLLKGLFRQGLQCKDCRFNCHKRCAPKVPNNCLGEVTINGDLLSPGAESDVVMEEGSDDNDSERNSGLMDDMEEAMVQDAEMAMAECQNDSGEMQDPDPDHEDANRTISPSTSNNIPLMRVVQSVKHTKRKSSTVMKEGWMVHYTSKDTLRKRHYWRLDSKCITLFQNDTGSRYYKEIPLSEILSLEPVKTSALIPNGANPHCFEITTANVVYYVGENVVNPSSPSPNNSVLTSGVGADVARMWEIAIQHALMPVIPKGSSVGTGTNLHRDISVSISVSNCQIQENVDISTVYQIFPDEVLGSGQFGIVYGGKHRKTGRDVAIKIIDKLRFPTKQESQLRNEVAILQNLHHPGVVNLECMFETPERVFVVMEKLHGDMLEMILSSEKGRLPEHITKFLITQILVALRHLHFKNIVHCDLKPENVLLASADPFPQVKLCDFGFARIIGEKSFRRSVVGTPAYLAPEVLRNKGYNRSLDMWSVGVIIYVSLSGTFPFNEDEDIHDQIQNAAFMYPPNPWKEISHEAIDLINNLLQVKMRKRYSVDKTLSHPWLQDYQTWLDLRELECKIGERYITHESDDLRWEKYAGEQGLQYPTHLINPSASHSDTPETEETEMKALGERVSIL
Runt-CBFb FRET = Runt domain-CBFb interaction inhibition. Cerulean-Runt/Venus-CBFb FRET ratio 530/480, 1 h. actives 0.46% (n = 220,000). inhibition, % at 20 µM. AID 1496. Q01196+Q13951;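 active = inhibition over about 50% at 20 µM in the single-dose screen, limit read from the data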;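 also: 0% = DMSO wells and 100% = excess unlabeled CBFb competitor control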
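Measured by: fluorescence energy transfer, 422 nm excitation, 530/480 nm emission; Assay system: Cerulean-Runt domain; Medium: Tris pH 7.5 buffer with BSA; Measure: loss of energy transfer signal; Controls: 5 µM unlabeled CBFb as full-inhibition high control; Incubation: protein complex preformed 1 h, compound exposure 1 h, room temperature, dark.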
EBV gp42 inh = EBV gp42 inhibition | inhibition, % (tested at 21.74 µM) | actives 0.42% (n = 220,000) | Fluorescence polarization binding assay, mP read-out | Q1HVG2
Runt-SMMHC FRET = blocks binding of human RUNX1 Runt domain to CBFb-SMMHC; Q01196+Q13951; Cerulean-Runt/Venus-CBFb-SMMHC FRET ratio 530/480, 1 h; inhibition, % at 20 µM; actives 0.74% (n = 220,000); AID 1434;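 active = mean inhibition across duplicate retests at 20 µM reaching about 50%, limit read from the data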;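 also: 0% = DMSO wells and 100% = wells with excess untagged CBFb-SMMHC; inhibitors lower the FRET ratio by blocking Runt binding to CBFb-SMMHC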
RUNX1 CBFb TR = disrupts human RUNX1 Runt domain binding to CBFb; shares compounds with Runt-CBFb FRET; TR-FRET RUNX1 Runt domain-CBFb binding; inhibition, % at 20 µM; actives 20% (n = 480); AID 1502; in the data active = inhibition above about 40%
Starred values were filed as active, the others as inactive; ? = inconclusive; · = no result shown. An excerpt weighted towards active compounds, which were near 2% of everything screened. Rule as the data show it, unless noted: active = inhibition above about 50%; inactive = the rest.

SMILES	MEX-5 binding	RanGTP-Impb inh	PKD1 kinase inh	Runt-CBFb FRET	EBV gp42 inh	Runt-SMMHC FRET	RUNX1 CBFb TR
O=C(CSc1ncnc2ccccc12)c1cccs1	0	1	-5	54*	-6	90*	-28
Cc1cccn2c(=O)c3cc(C(=O)NCCc4ccccc4)sc3nc12	0	0	·	·	·	·	·
CCCCCCc1cc2cc(C(=O)Nc3ccc(OC)cc3)c(=O)oc2cc1O	1	41*	-5	65*	-17	102	-12
CN1/C(=C/C(=O)C2CCC2)Sc2ccccc21	-4	4	5	51*	-19	25	8
Cc1c(NC(=O)C(C)OC(=O)C23CC4CC(CC(Br)(C4)C2)C3)c(=O)n(-c2ccccc2)n1C (stereo not drawn)	1	?	1	0	-14	3	·
COC(=O)C1=C(C)NC(=S)NC1c1ccc(-c2cccc(Cl)c2)o1 (stereo not drawn)	3	-3	-12	24	-27	26	·
Cc1cccn2c(=O)c3cc(C(=O)NCCCN4CCOCC4)n(C)c3nc12	·	·	·	0	·	3	·
CCOC(=O)N1CCC(NC(=O)c2ccc3c(c2)N(C)CCS3)CC1	·	·	-3	67*	-1	·	50*
Cc1ccc2nc3c(cc2c1)c(NC(=O)c1ccccn1)nn3CC(C)C	2	116*	-4	53*	-16	90*	33
CC1CC(C)CN(S(=O)(=O)c2ccc3c(c2)oc(=O)n3CC(=O)NCCCOC(C)C)C1 (stereo not drawn)	2	5	·	·	·	·	·
CC1=N/C(=C/c2ccco2)C(=O)O1	?	-5	4	12	-6	4	·
Cc1ccc(C)c(/C=N/Nc2nc3ccccc3c(=O)n2O)c1	-2	0	·	51*	-13	19	-1
c1ccc(-c2csc(NNC3=NCCCCC3)n2)cc1	1	-4	-4	51*	-14	52	44*
O=C(NC1CCCCCC1)c1ccc[nH]c1=S	-2	1	1	54*	-18	60*	-36
COc1cc(Cl)c(C)cc1NC(=S)NN	2	2	-2	51*	-6	30	16
Cc1[nH]nc2c1C(c1c[nH]c3ccccc13)C(C#N)=C(N)O2 (stereo not drawn)	-3	6	·	-3	-4	-2	·
CN1CCN(C(=S)c2ccc(Br)cc2)CC1	-1	?	1	50*	-8	44	6
COc1ccc(CC(=O)N/N=C/c2ccc(-c3cccc(C(=O)O)c3)o2)cc1OC	-3	3	·	9	-4	0	·
Cc1ccc(NC(=S)C2=C(O)c3sccc3N(C)S2(=O)=O)cc1	-1	81*	0	65*	-19	73*	16
CC#CC(=O)N1CCC(Oc2cccc(C(=O)NCc3ccccn3)c2)CC1	0	-3	·	·	·	·	·
CC(=O)N1CC[n+]2c(-c3ccc(Cl)cc3)csc21	0	-1	-4	60*	-9	58*	10
CCCC(C(=O)NC1CCCC1)N(C(=O)Cn1nnc(-c2ccc(C)o2)n1)c1ccccc1OC (stereo not drawn)	0	0	-11	53*	-16	3	-15
CCCCC(=O)NNC(=S)NC(=O)c1ccc([N+](=O)[O-])cc1	-10	3	-5	54*	1	22	-20
Cc1sc2nc(CN3CCN(c4ccc(O)cc4)CC3)[nH]c(=O)c2c1C	-2	?	·	54*	-8	-4	63*
CSc1ccc(C(=S)N2CCN(C)CC2)cc1	-1	-1	0	54*	-7	39	-10
SMILES	MEX-5 binding	RanGTP-Impb inh	PKD1 kinase inh	Runt-CBFb FRET	EBV gp42 inh	Runt-SMMHC FRET	RUNX1 CBFb TR
O=C1NC2(CCCCCC2)C(=O)N1Cc1c(F)cccc1Cl	1	0	·	·	·	·	·
CCOC(=O)c1c(NC(=S)Nc2ccc(F)cc2)sc2c1CCC2	-2	5	-6	7	6	2	·
COc1cccc(C2C(C(=O)Nc3nc4ccccc4s3)=C(C)NC3=C2C(=O)CC(C)(C)C3)c1OC (stereo not drawn)	-1	69*	-2	54*	-24	82*	6
Cc1ccc(CN2CCN(Cc3cn[nH]c3C3CCCCC3)CC2CCO)cc1 (stereo not drawn)	-2	9	2	-4	-6	-4	·
O=C(Nc1cccc(C(F)(F)F)c1)c1cc[n+]([O-])cc1	2	1	·	·	·	·	·
O=C(NC1CCCc2ccccc21)C1CCC(CNS(=O)(=O)c2cccc3nsnc23)CC1 (stereo not drawn)	-3	?	-5	83*	13	-2	18
O=c1cc(O)c2sc(Nc3ccc(F)cc3)nc2[nH]1	4	4	7	56*	-12	34	6
COc1cc(OC)cc(C(=O)/C=C2\Sc3ccccc3N2C)c1	-7	2	8	57*	-17	48	6
NS(=O)(=O)c1ccc(NC(=S)NC2CCCCCC2)cc1	-1	4	-3	-5	-14	-1	·
Cc1ccn2c(=O)nc(SCC(=O)NC3CCCCC3)nc2c1	-3	3	·	·	·	·	·
O=C(CN1CCN(S(=O)(=O)c2ccc(Br)cc2)CC1)N/N=C/c1ccncc1	1	-2	·	-2	-2	-7	·
O=C(CS(=O)(=O)c1ccc(F)cc1)NCCS(=O)(=O)c1ccccc1	0	6	·	·	·	·	·
O=C1C(=O)N(c2ccccn2)C(c2cccc(F)c2)/C1=C(/O)c1ccccc1 (stereo not drawn)	-1	3	·	·	·	·	·
CCOC(=O)CN1NC2(CCCC(C)C2)NC1=S (stereo not drawn)	2	?	3	51*	-3	32	10
COC(=O)C(C)n1nnc2sc(-c3ccccc3)cc2c1=O (stereo not drawn)	0	·	-7	58*	-5	124*	-98
O=C(CCNC(=O)c1ccc(Cl)cc1)Nc1ccccc1N1CCCCC1	2	-4	·	·	·	·	·
CC1(C)Cc2c(cnn2-c2ccccc2)C(NC(=O)c2ccc[n+]([O-])c2)C1 (stereo not drawn)	2	4	·	·	·	·	·
COc1ccc(-n2nnnc2Sc2ccc(S(=O)(=O)N3CCOCC3)cn2)cc1	-3	1	·	57*	·	35	-39
O=C(O)COCC(=O)N1CCc2c([nH]c3ccccc23)C1C(F)(F)F (stereo not drawn)	4	3	·	·	·	·	·
O=C(c1ccccc1)c1ccccc1N1C(=O)C=CC1=O	0	1	·	64*	-26	70*	14
COc1ccc(-n2nnnc2SCC(=O)N2CCOCC2)cc1	0	7	-4	0	-9	-2	·
O=C(Nc1ccc(Cl)c(-c2nc3ccccc3[nH]2)c1)c1ccc2c(c1)OCO2	0	0	-1	65*	4	-5	-121
Cc1nn(C)c(Sc2ccccc2N)c1[N+](=O)[O-]	0	-1	-5	55*	-1	51	14
O=c1cc(O)c2sc(Nc3cccc(C(F)(F)F)c3)nc2[nH]1	-2	-2	-1	60*	0	45	29
